The values that follow come from ChEMBL document CHEMBL1255457, “Determination of an inoculum effect with various cephalosporins among clinical isolates of methicillin-susceptible Staphylococcus aureus” (2010).

Format in all cases: functional
Experiment [1] relates to Staphylococcus aureus. Briefly: Antibacterial activity against methicillin-susceptible beta-lactamase positive Staphylococcus aureus using 5x10^7 CFU/ml high inoculum after 24 hrs by broth microdilution method. In short, it runs like this:
(§1)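 Clinical MSSA isolates previously typed by Bla (25 type A, 15 type B, 45 type C, 13 blaZ-negative), with TX0117, ATCC 29213 and ATCC 25923 as controls. Broth microdilution per CLSI, read at 24 h. Standard (~5 × 10^5 CFU/ml) or high (~5 × 10^7 CFU/ml) inoculum set by OD, CFU/ml checked at random. MIC90 and geometric mean MIC per group, compared by Mann-Whitney test.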

In experiment [2] the test system is Staphylococcus aureus. Briefly: Antibacterial activity against methicillin-susceptible Bla-producing Staphylococcus aureus type A using 5x10^7 CFU/ml high inoculum after 24 hrs by broth microdilution method. In short, it runs like this: as §1
(Dilution methods test growth across graded concentrations, often in twofold steps.)

In experiment [3] the test system is Staphylococcus aureus. Kind of experiment: Antibacterial activity against methicillin-susceptible Bla-producing Staphylococcus aureus type A using 5x10^5 CFU/ml standard inoculum after 24 hrs by broth microdilution method. In short, it runs like this:
as §1

Experiment [4] deals with Staphylococcus aureus. Kind of experiment: Antibacterial activity against methicillin-susceptible Bla-producing Staphylococcus aureus type B using 5x10^7 CFU/ml high inoculum after 24 hrs by broth microdilution method. The gist of the method: as §1
For experiment [5], the system named is Staphylococcus aureus. Kind of experiment: Antibacterial activity against methicillin-susceptible beta-lactamase negative Staphylococcus aureus using 5x10^7 CFU/ml high inoculum after 24 hrs by broth microdilution method. The gist of the method:
as §1

Experiment [6] has as its system Staphylococcus aureus. Kind of experiment: Antibacterial activity against methicillin-susceptible beta-lactamase positive Staphylococcus aureus using 5x10^5 CFU/ml standard inoculum after 24 hrs by broth microdilution method. The gist of the method: as §1
Experiment [7] has as its system Staphylococcus aureus. Kind of experiment: Antibacterial activity against methicillin-susceptible Bla-producing Staphylococcus aureus type C using 5x10^5 CFU/ml standard inoculum after 24 hrs by broth microdilution method. In short, it runs like this: as §1
In experiment [8] the test system is Staphylococcus aureus. Briefly: Antibacterial activity against methicillin-susceptible Bla-producing Staphylococcus aureus type B using 5x10^5 CFU/ml standard inoculum after 24 hrs by broth microdilution method. In short, it runs like this:
as §1

For experiment [9], the system named is Staphylococcus aureus. Kind of experiment: Antibacterial activity against methicillin-susceptible Bla-producing Staphylococcus aureus type C using 5x10^7 CFU/ml high inoculum after 24 hrs by broth microdilution method. The gist of the method: as §1
Experiment [10] deals with Staphylococcus aureus. Briefly: Antibacterial activity against methicillin-susceptible beta-lactamase negative Staphylococcus aureus using 5x10^5 CFU/ml standard inoculum after 24 hrs by broth microdilution method. The gist of the method: as §1

≈ marks a conversion by molar mass, not a printed value.

On to `Nc1nc(/C(=N/O)C(=O)N[C@@H]2C(=O)N3C(C(=O)O)=C(/C=C4\CCN([C@@H]5CCNC5)C4=O)CS[C@H]23)ns1` [CEFTOBIPROLE], for which the MIC (usually the least concentration at which growth counts as inhibited) against Staphylococcus aureus [1] amounted to 0.7 µg/mL (≈ 1.31 µM); against Staphylococcus aureus [2] it was 0.7 µg/mL (≈ 1.31 µM); against Staphylococcus aureus [3] it was 0.4 µg/mL (≈ 0.748 µM); in the experiment on Staphylococcus aureus [4] it was 0.7 µg/mL (≈ 1.31 µM); in the experiment with Staphylococcus aureus [5], 0.3 µg/mL (≈ 0.561 µM); against Staphylococcus aureus [6], 0.4 µg/mL (≈ 0.748 µM). Besides, the MIC with Staphylococcus aureus [7] is 0.5 µg/mL (≈ 0.935 µM); against Staphylococcus aureus [8] it was 0.5 µg/mL (≈ 0.935 µM); in the experiment with Staphylococcus aureus [9], 0.7 µg/mL (≈ 1.31 µM); in the experiment on Staphylococcus aureus [10], 0.3 µg/mL (≈ 0.561 µM). The MIC90 (usually the lowest concentration that inhibits either 90% of growth or 90% of the strains tested, depending on the study) against Staphylococcus aureus [1] turned out to be 1 µg/mL (≈ 1.87 µM); with Staphylococcus aureus [2] it was 1 µg/mL (≈ 1.87 µM); against Staphylococcus aureus [3], 0.5 µg/mL (≈ 0.935 µM); with Staphylococcus aureus [4], 2 µg/mL (≈ 3.74 µM); with Staphylococcus aureus [5], 0.5 µg/mL (≈ 0.935 µM); in the experiment on Staphylococcus aureus [6], 0.5 µg/mL (≈ 0.935 µM). The MIC90 with Staphylococcus aureus [7] amounted to 0.5 µg/mL (≈ 0.935 µM); against Staphylococcus aureus [8] it was 0.5 µg/mL (≈ 0.935 µM); against Staphylococcus aureus [9] it was 1 µg/mL (≈ 1.87 µM); with Staphylococcus aureus [10], 0.5 µg/mL (≈ 0.935 µM).
For the molecule `CO/N=C(\C(=O)N[C@@H]1C(=O)N2C(C(=O)O)=C(CSc3nc(=O)c(O)nn3C)CS[C@H]12)c1csc(N)n1` [CEFTRIAXONE], the MIC in the experiment with Staphylococcus aureus [1] amounted to 3.4 µg/mL (≈ 6.13 µM); against Staphylococcus aureus [5], 3.1 µg/mL (≈ 5.59 µM); against Staphylococcus aureus [6] it was 2.9 µg/mL (≈ 5.23 µM); with Staphylococcus aureus [10], 3.1 µg/mL (≈ 5.59 µM). For the same molecule, the MIC90 with Staphylococcus aureus [1], against Staphylococcus aureus [5], against Staphylococcus aureus [6] and against Staphylococcus aureus [10] was 4 µg/mL (≈ 7.21 µM) in each case.
For `CO/N=C(\C(=O)N[C@@H]1C(=O)N2C(C(=O)O)=C(COC(N)=O)CS[C@H]12)c1ccco1` [CEFUROXIME], in the experiment on Staphylococcus aureus [1], the MIC turned out to be 1 µg/mL (≈ 2.36 µM) and the MIC90 turned out to be 1 µg/mL (≈ 2.36 µM). In addition, in the experiment on Staphylococcus aureus [5], it took 1 µg/mL (≈ 2.36 µM) to inhibit growth (MIC) and the MIC90 amounted to 1 µg/mL (≈ 2.36 µM).
In the case of `CC1=C(C(=O)O)N2C(=O)[C@@H](NC(=O)[C@H](N)c3ccccc3)[C@H]2SC1` [CEPHALEXIN ANHYDROUS], the MIC in the experiment with Staphylococcus aureus [1] worked out at 10.7 µg/mL (≈ 30.8 µM); against Staphylococcus aureus [2], 10.6 µg/mL (≈ 30.5 µM); against Staphylococcus aureus [3], 4.6 µg/mL (≈ 13.2 µM); in the experiment on Staphylococcus aureus [4], 14.7 µg/mL (≈ 42.3 µM); in the experiment on Staphylococcus aureus [5] it was 3.1 µg/mL (≈ 8.92 µM); in the experiment on Staphylococcus aureus [6], 3.9 µg/mL (≈ 11.2 µM). The MIC with Staphylococcus aureus [7] is 3.8 µg/mL (≈ 10.9 µM); with Staphylococcus aureus [8], 3.3 µg/mL (≈ 9.5 µM); against Staphylococcus aureus [9] it was 6.6 µg/mL (≈ 19 µM); against Staphylococcus aureus [10] it was 2.5 µg/mL (≈ 7.2 µM). For the same molecule, the MIC90 against Staphylococcus aureus [1] was 32 µg/mL (≈ 92.1 µM); with Staphylococcus aureus [2] it was 32 µg/mL (≈ 92.1 µM); in the experiment on Staphylococcus aureus [3], 8 µg/mL (≈ 23 µM); against Staphylococcus aureus [4] it was 64 µg/mL (≈ 184 µM); with Staphylococcus aureus [5], 4 µg/mL (≈ 11.5 µM); in the experiment on Staphylococcus aureus [6] it was 4 µg/mL (≈ 11.5 µM). In addition, the MIC90 in the experiment with Staphylococcus aureus [7] came out at 4 µg/mL (≈ 11.5 µM); in the experiment with Staphylococcus aureus [8], 4 µg/mL (≈ 11.5 µM); in the experiment on Staphylococcus aureus [9], 16 µg/mL (≈ 46.1 µM); in the experiment with Staphylococcus aureus [10], 4 µg/mL (≈ 11.5 µM).
As to `CC(=O)OCC1=C(C(=O)O)N2C(=O)[C@@H](NC(=O)Cc3cccs3)[C@H]2SC1` [CEPHALOTHIN], the MIC against Staphylococcus aureus [1] stood at 1.9 µg/mL (≈ 4.79 µM); in the experiment on Staphylococcus aureus [2] it was 2 µg/mL (≈ 5.04 µM); with Staphylococcus aureus [3], 0.4 µg/mL (≈ 1.01 µM); against Staphylococcus aureus [4], 1.3 µg/mL (≈ 3.28 µM); against Staphylococcus aureus [5], 0.3 µg/mL (≈ 0.757 µM); in the experiment on Staphylococcus aureus [6] it was 0.5 µg/mL (≈ 1.26 µM). The MIC in the experiment with Staphylococcus aureus [7] is 0.6 µg/mL (≈ 1.51 µM); in the experiment on Staphylococcus aureus [8] it was 0.5 µg/mL (≈ 1.26 µM); against Staphylococcus aureus [9], 3 µg/mL (≈ 7.57 µM); in the experiment with Staphylococcus aureus [10], 0.3 µg/mL (≈ 0.757 µM). Moreover, the MIC90 against Staphylococcus aureus [1] turned out to be 8 µg/mL (≈ 20.2 µM); in the experiment on Staphylococcus aureus [2] it was 8 µg/mL (≈ 20.2 µM); in the experiment with Staphylococcus aureus [3] it was 0.5 µg/mL (≈ 1.26 µM); in the experiment with Staphylococcus aureus [4], 4 µg/mL (≈ 10.1 µM); in the experiment with Staphylococcus aureus [5], 0.5 µg/mL (≈ 1.26 µM); in the experiment on Staphylococcus aureus [6], 1 µg/mL (≈ 2.52 µM). Further, the MIC90 amounted to 1 µg/mL (≈ 2.52 µM) in the experiment with Staphylococcus aureus [7], 1 µg/mL (≈ 2.52 µM) with Staphylococcus aureus [8], 8 µg/mL (≈ 20.2 µM) against Staphylococcus aureus [9] and 0.5 µg/mL (≈ 1.26 µM) against Staphylococcus aureus [10].
Consider `CCOc1ccc2ccccc2c1C(=O)N[C@@H]1C(=O)N2[C@@H]1SC(C)(C)[C@@H]2C(=O)O` [NAFCILLIN], for which the MIC with Staphylococcus aureus [1] worked out at 0.7 µg/mL (≈ 1.69 µM); against Staphylococcus aureus [5], 0.7 µg/mL (≈ 1.69 µM); in the experiment with Staphylococcus aureus [6], 0.4 µg/mL (≈ 0.965 µM); against Staphylococcus aureus [10], 0.4 µg/mL (≈ 0.965 µM). Besides, the MIC90 against Staphylococcus aureus [1] was determined as 1 µg/mL (≈ 2.41 µM); with Staphylococcus aureus [5], 1 µg/mL (≈ 2.41 µM); in the experiment on Staphylococcus aureus [6], 0.5 µg/mL (≈ 1.21 µM); against Staphylococcus aureus [10] it was 0.5 µg/mL (≈ 1.21 µM).
